From PubChem
PLCg1 inh: PLC-gamma1 (human) inhibition, primary screen; P19174; purified PLC-gamma1, fluorogenic substrate, fluorescence; inhibition, % at 12.2 µM; 370,000 compounds, 0.84% hits; AID 720700; in the data active = inhibition above about 9.5%
procasp7 counter: activates human procaspase-7, counter-screen for procaspase-3 activators; P55210; recombinant procaspase-7, Ac-DEVD-pNA absorbance 405 nm; D23A/D198A/D206A triple mutant, cannot self-cleave; scale: DMSO 0, 5 µM enzyme 100; activation, % at 8.5 µM; 330,000 compounds, 0.093% hits;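 active = percent activation above the screen-wide mean plus 3 SD, cut at about 25% in these data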
Target sequence (P55210 whole entry D23A/D198A/D206A): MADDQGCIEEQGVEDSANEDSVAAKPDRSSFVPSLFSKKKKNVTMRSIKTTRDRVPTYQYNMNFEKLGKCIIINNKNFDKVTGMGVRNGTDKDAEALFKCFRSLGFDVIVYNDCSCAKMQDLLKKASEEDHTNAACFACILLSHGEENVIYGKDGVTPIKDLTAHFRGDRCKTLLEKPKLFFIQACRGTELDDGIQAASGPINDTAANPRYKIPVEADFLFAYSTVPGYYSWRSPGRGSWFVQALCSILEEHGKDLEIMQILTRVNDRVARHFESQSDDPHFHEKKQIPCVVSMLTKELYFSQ
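Assay system: Uncleavable procaspase-7 mutant enzyme | Input: 2 µM procaspase-7 mutant as dispensed | Timing: 1 h compound preincubation, 2 h substrate cleavage, 25 °C | Repeats: One well per compound | Control set: DMSO wells as 0%, DMSO with 5 µM added PC-7 as 100% | Technique: Epi-absorbance of released pNA at 405 nm, two timepoints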
PLC-beta3 inh: blocks human PLC-beta3 enzyme activity. Purified PLC-beta3, fluorogenic substrate, fluorescence. 370,000 compounds, 0.18% hits. Q01970. inhibition, % at 12.2 µM;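 note: 0% = median of compound wells on plate and 100% = full blocker control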
procasp3 activ: activators of human procaspase-3; P42574; recombinant procaspase-3 D3A, Ac-DEVD-pNA absorbance 405 nm; activation, % at 8.5 µM; 330,000 compounds, 0.11% hits; AID 463141;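 active = activation above the mean of all tested compounds plus 3 SD, cut at about 21% in these data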;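 note: 0% = DMSO alone and 100% = DMSO wells spiked with extra 5 µM PC-3 D3A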
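Test system: Procaspase-3 D3A mutant; medium: Zinc-free HEPES/NaCl buffer with 0.01% Triton X-100 at pH 7.4; reagent: DEVD-pNA substrate; doses: one concentration, 8.5 µM nominal, 0.8% DMSO; times: 1 h preincubation plus 2 h reaction at 25 °C; signal: Epi-absorbance at 405 nm of released p-nitroaniline, 0 and 120 min; replicates: singlicate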
Arr AP2 block: inhibitors of human beta-arrestin and AP2 interaction. 340,000 compounds, 0.31% hits. FITC-arrestin peptide / GST-AP2 beads, flow cytometry; AP2 beta2 appendage carries R879A mutation. inhibition, % at 10 µM;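 active = inhibition above a set limit, near 3 SD of compounds lacking own fluorescence, cut at about 54% in these data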;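 note: plate controls were DMSO wells for no effect and 5 µM unlabelled arrestin peptide for full effect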
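Material – GST-tagged AP2 beta2-adaptin appendage (R879A) on 4 µm glutathione beads · Probe or stimulus – fluorescein-tagged arrestin peptide at 50 nM final · Timing – 12 min plus 1 h, RT · Detection – bead flow cytometry, FITC channel · Read-out basis – inhibition as reduced fluorescein signal on beads, percent · Medium – PBS plus Tween 20 (0.05%) and BSA (0.1%)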
sPLA2-III inh: Blocks human group III sPLA2 activity | Q9NZ20 | QFRET BODIPY PC-A2 liposome hydrolysis, fluorescence | inhibition, % at 12.2 µM | 370,000 compounds, 0.56% hits;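 active = inhibition above mean plus 3 SD of compounds lying within the high and low control bounds, cut at about 19% in these data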;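 note: 0% = median of test compound wells and 100% = no enzyme DMSO wells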
PLCg1 ctr: inhibits human PLC-gamma1 in PLC-beta3 counter-screen; purified PLC-gamma1, fluorogenic substrate, fluorescence; 3,300 compounds, 3.1% hits; inhibition, % at 12.3 µM; shares compounds with PLCg1 inh; AID 743258; in the data active = inhibition above about 9.5%
PLCb3 confirm: confirmation of human PLC-beta3 inhibitors | shares compounds with PLCg1 inh | purified PLC-beta3, fluorogenic substrate fluorescence | inhibition, % at 12.3 µM | 3,300 compounds, 1% hits
* marks the source's active call; other numbers are inactive results; / = no result shown. Only some compounds are listed: those with a hit (about 1.9% of all), similar ones and a draw of the others. Cut-off read from the data, not from the text of the source, unless noted: active = inhibition above about 11%; inactive = the rest.

SMILES	PLCg1 inh	procasp7 counter	PLC-beta3 inh	procasp3 activ	Arr AP2 block	sPLA2-III inh	PLCg1 ctr	PLCb3 confirm
CCN1C(=O)/C(=C/C=C2/Sc3ccc4ccccc4c3N2CCO)SC1=S	1	-26	-4	-20	4	13	/	/
CC(=O)N(C)c1ccc(N=Nc2ccc3ncccc3c2)cc1	12*	/	10	/	0	-5	6	6
O=C(NC1CCC1)C1CCC(=O)N(Cc2cccc(F)c2)C1 (stereo not drawn)	10*	/	-2	/	2	4	1	1
CCC(=O)Nc1ccc(NC(=S)Nc2ccccc2)cc1	4	-23	4	-29	-5	6	/	/
Cc1[nH]n(-c2ccccc2)c(=O)c1C(c1ccc(C(=O)O)cc1)c1c(C)[nH]n(-c2ccccc2)c1=O	26*	8	8	6	6	-2	-11	-5
COc1ccc(OC)c(NC(=O)CCCN2C(=S)NC(C)(C)CC2C)c1 (stereo not drawn)	1	0	0	3	-9	18	/	/
C[C@H]1CCCN1c1ccc2c(c1)O[C@H]1CCN(C1)S2(=O)=O	-1	/	-3	/	/	5	/	/
CNC(=O)c1ccccc1NC(=O)c1c(O)c2c([nH]c1=O)CCCC2	-9	-5	-168	3	-5	2	/	/
O=c1c2ccccc2[nH]c(=S)n1CCN1CCN(Cc2ccccc2)CC1	11*	-7	6	-4	-5	-1	2	-5
Cc1cccc(NC(=S)N/N=C2/CCCCc3ccccc32)c1	-2	-3	-4	-11	14	16	/	/
CCCn1c(SCC(=O)N2CCCc3ccccc32)nnc1-c1ccccn1	12*	1	4	3	-4	5	0	-2
CC(=O)N1C[C@@H](c2c[nH]c3ccccc23)C=C[C@H]1C(=O)NS(=O)(=O)c1ccc(C)cc1	53*	/	-17	/	/	-34	48*	-16
COCCCNC(=S)N1CCN(c2nc(-c3ccc(F)cc3)cs2)CC1	0	-3	-11	-1	4	3	/	/
COc1cc(C23CCCN(CCC(C(C)(C)C)C2)C32OCCO2)cc(OC)c1OC (stereo not drawn)	11*	/	2	/	/	-11	2	4
CC(=C/C(=O)O)/C(=C/c1ccccc1)C(=O)O	10*	-7	0	8	32	-5	-4	1
CC(C)c1onc(C(=O)N2CCOCC2)c1[N+](=O)[O-]	8	2	13*	2	-5	3	-5	-1
Cc1ccc([C@@H]2CC=C(C(=O)O)[C@H](c3ccc(Cl)cc3)N2S(=O)(=O)c2ccc(C)cc2)cc1	-4	-1	-5	4	-4	-42	/	/
S=C(NCC1CCCO1)Nc1ccc(Cl)cc1 (stereo not drawn)	2	-5	1	-6	-5	0	/	/
COc1ccccc1C(=O)NC(=O)COc1ccc([N+](=O)[O-])cc1	9.8*	11	-2	-7	-5	0	-4	-1
Cc1n[nH]c(=S)n1/N=C/c1ccc(OCc2ccc(Cl)cc2Cl)cc1	2	-14	3	-15	16	3	/	/
O=C(NCCc1nccs1)C1CCC(=O)N(Cc2cccc(C(F)(F)F)c2)C1 (stereo not drawn)	13*	5	4	1	-2	6	-6	-1
CCC(=O)N(Cc1cc(=O)[nH]c2ccccc12)c1ccccc1OC	12*	2	1	4	9	4	-4	-1
COc1ccc(CC2(CO)CCN(Cc3nc(C(C)C)cs3)CC2)cc1	13*	-5	7	-1	34	8	-6	-1
Cc1nn(CC(=O)NC(=O)NC2CCCCC2C)c(=O)c(C#N)c1C (stereo not drawn)	1	-2	3	3	3	-28	/	/
CCCc1cc2c(O)ccc(O)c2c(=O)o1	-211	/	-248	/	/	-25	/	/
